Test results published in ChEMBL document CHEMBL5696442, “Discovery of type II inhibitors of TGFβ-activated kinase 1 (TAK1) and mitogen-activated protein kinase kinase kinase kinase 2 (MAP4K2)” (J Med Chem, 2015).

Legend:
[1] = biological target: T1, Serine/threonine-protein kinase Nek9 (Homo sapiens) (UniProt Q8TD19); assay: Inhibition of NEK9 Lys1 labeling site harbouring RTEDDSLVVWKEVDLTR in human A-375 cells at 0.05 uM by KiNativ Profiling analysis relative to control; assay type: cell-based
T1 sequence (whole entry): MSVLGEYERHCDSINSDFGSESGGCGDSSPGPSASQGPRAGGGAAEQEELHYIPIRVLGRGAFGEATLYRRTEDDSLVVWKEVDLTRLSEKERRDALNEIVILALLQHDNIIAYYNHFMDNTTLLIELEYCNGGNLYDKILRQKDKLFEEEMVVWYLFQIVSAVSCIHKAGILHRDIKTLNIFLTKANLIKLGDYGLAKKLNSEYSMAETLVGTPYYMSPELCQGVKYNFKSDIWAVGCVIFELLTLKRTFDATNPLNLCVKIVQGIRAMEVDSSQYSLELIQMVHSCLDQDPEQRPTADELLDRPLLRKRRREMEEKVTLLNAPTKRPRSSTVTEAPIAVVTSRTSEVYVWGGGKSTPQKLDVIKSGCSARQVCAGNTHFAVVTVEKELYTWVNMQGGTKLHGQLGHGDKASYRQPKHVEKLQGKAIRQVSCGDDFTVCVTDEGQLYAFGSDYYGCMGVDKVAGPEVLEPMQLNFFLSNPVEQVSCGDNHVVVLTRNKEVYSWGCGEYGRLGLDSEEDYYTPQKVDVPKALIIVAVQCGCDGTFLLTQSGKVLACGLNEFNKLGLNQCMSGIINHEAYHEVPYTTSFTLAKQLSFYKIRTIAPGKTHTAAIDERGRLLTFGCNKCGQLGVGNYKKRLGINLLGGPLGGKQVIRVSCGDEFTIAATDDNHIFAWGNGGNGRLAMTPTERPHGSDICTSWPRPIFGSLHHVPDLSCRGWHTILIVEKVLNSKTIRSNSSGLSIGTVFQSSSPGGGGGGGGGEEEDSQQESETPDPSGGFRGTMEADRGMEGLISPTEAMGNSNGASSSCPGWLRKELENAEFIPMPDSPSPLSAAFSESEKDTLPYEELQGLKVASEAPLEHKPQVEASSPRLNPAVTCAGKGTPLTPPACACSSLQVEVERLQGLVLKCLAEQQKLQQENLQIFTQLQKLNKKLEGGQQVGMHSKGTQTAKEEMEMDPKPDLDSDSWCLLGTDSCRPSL

[2] = biological target: Cyclin-dependent kinase 1 (Homo sapiens) (UniProt P06493); assay: Inhibition of CDC2 Lys2 labeling site harbouring DLKPQNLLIDDKGTIK in human A-375 cells at 0.5 uM by KiNativ Profiling analysis relative to control; assay type: cell-based
Chain of Cyclin-dependent kinase 1 (Homo sapiens) (P06493 whole entry, looked up): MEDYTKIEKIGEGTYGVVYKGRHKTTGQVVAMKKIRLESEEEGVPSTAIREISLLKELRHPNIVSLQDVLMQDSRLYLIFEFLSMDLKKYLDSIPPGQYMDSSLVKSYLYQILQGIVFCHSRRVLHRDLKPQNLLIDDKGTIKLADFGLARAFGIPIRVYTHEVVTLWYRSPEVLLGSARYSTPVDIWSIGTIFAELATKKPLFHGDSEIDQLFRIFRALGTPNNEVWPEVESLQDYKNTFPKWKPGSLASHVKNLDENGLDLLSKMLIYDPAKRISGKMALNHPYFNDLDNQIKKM
Outline: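 Live A375 melanoma cells were treated with compound at 5 or 0.5 μM. The cells were then lysed, and the lysates were labeled with a lysine-reactive ATP or ADP-biotin acyl probe (KiNativ). Inhibition is the compound's protection of each kinase labeling-site peptide from probe labeling, relative to untreated control.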

[3] = biological target: DNA-PK/Ku70/Ku85 (Homo sapiens) (UniProt P78527+P12956+P13010); assay: Inhibition of DNAPK ATP labeling site harbouring GHDEREHPFLVKGGEDLR in human A-375 cells at 5 uM by KiNativ Profiling analysis relative to control; assay type: cell-based
Outline: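 A375 melanoma cells treated live with compound at 5 μM, then lysed. Lysates were labeled with a lysine-reactive ATP or ADP-biotin probe (KiNativ). Read-out is how well the compound protects each kinase labeling site from probe labeling.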

[4] = biological target: T2, Mitogen-activated protein kinase 12 (Homo sapiens) (UniProt P53778); assay: Inhibition of p38 gamma Lys2 labeling site in human A-375 cells at 5 uM by KiNativ Profiling analysis relative to control; assay type: cell-based
T2 sequence (whole entry): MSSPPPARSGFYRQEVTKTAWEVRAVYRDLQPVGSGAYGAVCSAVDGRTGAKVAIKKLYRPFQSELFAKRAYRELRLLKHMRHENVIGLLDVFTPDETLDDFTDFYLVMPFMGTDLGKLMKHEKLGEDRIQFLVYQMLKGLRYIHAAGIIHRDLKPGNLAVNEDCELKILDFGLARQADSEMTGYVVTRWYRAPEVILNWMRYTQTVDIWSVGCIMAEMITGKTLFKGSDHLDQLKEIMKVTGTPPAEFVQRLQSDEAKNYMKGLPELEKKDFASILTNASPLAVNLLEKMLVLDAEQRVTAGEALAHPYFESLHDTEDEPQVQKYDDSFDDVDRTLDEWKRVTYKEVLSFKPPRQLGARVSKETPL

[5] = biological target: Mitogen-activated protein kinase kinase kinase kinase 4 (Homo sapiens, UniProt O95819); assay: Inhibition of ZC1/HGK Lys2 labeling site in human A-375 cells at 0.05 uM by KiNativ Profiling analysis relative to control; assay type: cell-based
Chain of Mitogen-activated protein kinase kinase kinase kinase 4 (O95819 2-1239 limits assumed): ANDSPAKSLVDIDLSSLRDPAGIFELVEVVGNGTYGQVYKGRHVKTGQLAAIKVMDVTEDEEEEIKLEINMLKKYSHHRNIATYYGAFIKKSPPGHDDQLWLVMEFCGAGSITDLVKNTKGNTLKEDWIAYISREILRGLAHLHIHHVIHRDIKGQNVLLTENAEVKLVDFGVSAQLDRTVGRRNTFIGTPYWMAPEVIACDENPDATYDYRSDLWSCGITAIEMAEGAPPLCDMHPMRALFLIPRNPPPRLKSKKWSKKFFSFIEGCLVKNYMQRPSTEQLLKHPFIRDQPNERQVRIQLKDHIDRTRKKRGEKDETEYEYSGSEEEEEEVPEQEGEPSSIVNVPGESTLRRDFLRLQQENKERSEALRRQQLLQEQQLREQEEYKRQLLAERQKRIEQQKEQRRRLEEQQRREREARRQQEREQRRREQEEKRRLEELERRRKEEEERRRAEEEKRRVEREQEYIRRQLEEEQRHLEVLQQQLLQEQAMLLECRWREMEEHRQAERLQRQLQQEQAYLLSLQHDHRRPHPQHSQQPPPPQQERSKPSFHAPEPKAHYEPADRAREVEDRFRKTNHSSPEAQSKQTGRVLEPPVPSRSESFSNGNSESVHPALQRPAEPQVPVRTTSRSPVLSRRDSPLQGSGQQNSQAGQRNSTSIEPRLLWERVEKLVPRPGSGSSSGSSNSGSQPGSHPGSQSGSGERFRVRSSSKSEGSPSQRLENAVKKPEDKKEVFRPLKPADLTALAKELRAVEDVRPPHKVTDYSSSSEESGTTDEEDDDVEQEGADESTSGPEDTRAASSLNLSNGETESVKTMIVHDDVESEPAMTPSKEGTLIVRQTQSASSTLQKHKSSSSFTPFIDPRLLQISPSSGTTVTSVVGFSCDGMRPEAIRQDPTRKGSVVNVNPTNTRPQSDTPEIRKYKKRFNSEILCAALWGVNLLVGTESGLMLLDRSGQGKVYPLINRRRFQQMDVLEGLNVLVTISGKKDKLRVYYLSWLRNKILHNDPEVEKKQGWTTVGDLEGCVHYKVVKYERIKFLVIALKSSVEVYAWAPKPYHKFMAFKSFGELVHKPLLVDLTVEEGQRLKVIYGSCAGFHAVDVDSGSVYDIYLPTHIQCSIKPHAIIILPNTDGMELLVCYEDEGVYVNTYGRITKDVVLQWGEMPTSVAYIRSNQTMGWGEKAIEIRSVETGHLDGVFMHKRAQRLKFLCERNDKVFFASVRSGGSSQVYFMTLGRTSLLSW

[6] = biological target: Mitogen-activated protein kinase 14 (Homo sapiens, UniProt Q16539); assay: Inhibition of p38 alpha (unknown origin) by KiNativ Profiling analysis
Chain of Mitogen-activated protein kinase 14 (Q16539 whole entry, the tested form may be a part): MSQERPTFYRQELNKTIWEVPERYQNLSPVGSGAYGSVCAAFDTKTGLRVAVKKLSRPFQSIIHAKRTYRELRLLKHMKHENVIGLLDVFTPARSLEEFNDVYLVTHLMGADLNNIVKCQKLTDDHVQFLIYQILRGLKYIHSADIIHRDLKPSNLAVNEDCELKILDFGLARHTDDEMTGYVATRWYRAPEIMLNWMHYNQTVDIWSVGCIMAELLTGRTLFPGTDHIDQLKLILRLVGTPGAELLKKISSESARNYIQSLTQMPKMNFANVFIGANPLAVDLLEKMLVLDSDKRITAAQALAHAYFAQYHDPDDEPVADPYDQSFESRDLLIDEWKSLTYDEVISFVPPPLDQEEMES

[7] = biological target: Ribosomal protein S6 kinase alpha-1 (Homo sapiens) (UniProt Q15418); assay: Inhibition of RSK1 domain2 Lys2 labeling site in human A-375 cells at 0.5 uM by KiNativ Profiling analysis relative to control; assay type: cell-based
Chain of Ribosomal protein S6 kinase alpha-1 (Homo sapiens) (Q15418 whole entry, the tested form may be a part): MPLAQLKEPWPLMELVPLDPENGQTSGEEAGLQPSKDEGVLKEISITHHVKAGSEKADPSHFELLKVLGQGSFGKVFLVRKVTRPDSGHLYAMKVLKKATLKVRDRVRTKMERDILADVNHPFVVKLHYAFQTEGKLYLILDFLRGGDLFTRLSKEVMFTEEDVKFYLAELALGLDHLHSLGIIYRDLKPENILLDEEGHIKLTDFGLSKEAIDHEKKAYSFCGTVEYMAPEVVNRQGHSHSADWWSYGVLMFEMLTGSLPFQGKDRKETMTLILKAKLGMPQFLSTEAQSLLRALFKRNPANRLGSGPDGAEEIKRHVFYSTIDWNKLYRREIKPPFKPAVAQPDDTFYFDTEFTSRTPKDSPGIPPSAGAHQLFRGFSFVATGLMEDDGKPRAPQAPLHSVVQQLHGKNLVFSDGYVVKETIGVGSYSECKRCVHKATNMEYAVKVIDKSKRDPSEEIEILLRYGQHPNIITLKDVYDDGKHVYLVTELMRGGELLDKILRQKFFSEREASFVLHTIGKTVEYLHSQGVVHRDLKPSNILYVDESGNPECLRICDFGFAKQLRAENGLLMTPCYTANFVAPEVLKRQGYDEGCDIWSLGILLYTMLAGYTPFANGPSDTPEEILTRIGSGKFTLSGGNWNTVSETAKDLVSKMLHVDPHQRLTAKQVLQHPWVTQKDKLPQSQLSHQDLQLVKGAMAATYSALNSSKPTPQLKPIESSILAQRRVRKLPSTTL
Outline: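 Live A375 melanoma cells treated with compound at 5 or 0.5 μM, then lysed. Lysate kinases were labeled with a lysine-reactive ATP or ADP-biotin probe. Inhibition was read as protection of labeling sites from the probe.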

[8] = biological target: Mitogen-activated protein kinase 8 (Homo sapiens, UniProt P45983); assay: Inhibition of JNK1 (unknown origin) Lys2 labeling site by KiNativ Profiling analysis
Chain of Mitogen-activated protein kinase 8 (P45983 whole entry): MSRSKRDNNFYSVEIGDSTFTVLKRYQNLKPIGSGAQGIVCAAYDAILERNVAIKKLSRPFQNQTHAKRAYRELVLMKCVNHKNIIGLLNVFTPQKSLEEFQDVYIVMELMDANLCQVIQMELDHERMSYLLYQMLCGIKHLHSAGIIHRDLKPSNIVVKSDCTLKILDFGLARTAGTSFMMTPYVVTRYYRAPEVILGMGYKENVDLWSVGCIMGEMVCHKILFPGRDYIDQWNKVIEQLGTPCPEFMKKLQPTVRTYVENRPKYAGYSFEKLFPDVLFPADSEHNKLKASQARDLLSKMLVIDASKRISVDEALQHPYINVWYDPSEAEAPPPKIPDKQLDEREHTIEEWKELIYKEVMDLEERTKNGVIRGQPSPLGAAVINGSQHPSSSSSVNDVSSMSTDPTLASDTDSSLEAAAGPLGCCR

[9] = biological target: T3, Dual specificity mitogen-activated protein kinase kinase 3 (Homo sapiens) (UniProt P46734); assay: Inhibition of MAP2K3 Lys2 labeling site in human A-375 cells at 5 uM by KiNativ Profiling analysis relative to control; assay type: cell-based
T3 sequence (whole entry): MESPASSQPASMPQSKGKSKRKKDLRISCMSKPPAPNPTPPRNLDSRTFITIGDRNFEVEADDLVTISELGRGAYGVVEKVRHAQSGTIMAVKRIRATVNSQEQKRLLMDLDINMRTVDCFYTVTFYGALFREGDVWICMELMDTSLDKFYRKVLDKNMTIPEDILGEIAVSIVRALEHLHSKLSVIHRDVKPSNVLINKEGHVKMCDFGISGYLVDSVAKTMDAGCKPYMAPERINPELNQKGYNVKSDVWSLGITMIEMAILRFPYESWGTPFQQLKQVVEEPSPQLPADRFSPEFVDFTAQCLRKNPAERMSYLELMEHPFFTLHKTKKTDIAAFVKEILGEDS

## CCN1CCN(Cc2ccc(NC(=O)c3ccc(C)c(/C=C/c4cnc5[nH]ccc5c4OC)c3)cc2C(F)(F)F)CC1
[1]
  inhibition: 18.8%
[2]
  inhibition: 6.3%
[3]
  inhibition: 13.8%
[4]
  inhibition: 52.7%
[5]
  inhibition: 19.5%
[6]
  IC50: 238 nM
[7]
  inhibition: 1.6%
[8]
  IC50: > 10000 nM
[9]
  inhibition: -6.9%

## CCN1CCN(Cc2ccc(NC(=O)c3ccc(C)c(Oc4ccnc5[nH]ccc45)c3)cc2C(F)(F)F)CC1
[1]
  inhibition: 1.8%
[2]
  inhibition: 13.7%
[3]
  inhibition: 17.1%
[4]
  inhibition: > 94%
[5]
  inhibition: 32.6%
[6]
  IC50: 102 nM
[7]
  inhibition: 3%
[8]
  IC50: > 10000 nM
[9]
  inhibition: -5.7%
